Assay results taken from ChEMBL document CHEMBL1146370 (Bioorg Med Chem, 2007).
pIC50, pKi: −log10 of the molar value.

Key:
Vasopressin V1a receptor = Vasopressin V1a receptor (Homo sapiens, UniProt P37288); assay: Binding affinity for human cloned vasopressin V1a receptor expressed in CHO cells; format: cell-based
Procedure, shortened: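 Whole-cell competition binding on CHO cells stably expressing human V1a, grown in alpha-MEM with 10% FBS and 250 ug/ml G418. Cells were plated at least 2 days ahead and incubated 30 min at 37 °C in HEPES/BSA/DMEM buffer (pH 7.0) with 1 nM [3H]AVP and 5 test concentrations (usually 0.1–1000 nM), in triplicate. Nonspecific binding was set with 100 nM AVP. Bound radioactivity was SDS-lysed and scintillation-counted. Curve-fit IC50 was converted to Ki with a 0.61 factor.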

[1] = Cmax in Sprague-Dawley rat brain at 20 mg/kg, po; format: ADME, organism-based; design: dose 20 mg/kg, route oral
Procedure, shortened: (§1)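 Sprague-Dawley rats were gavaged with 20 mg/kg in 23% hydroxypropyl-beta-cyclodextrin with 0.68% lactic acid; the screen co-dosed three compounds per animal. Blood was taken by cardiac puncture under CO2 anesthesia into sodium heparin at 0.25, 0.5, 1, 2, 4, 8, 12 and 24 h, from 3 rats per time point. Plasma was separated within 1 h. Plasma and brain levels were measured by LC/MS.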

[2] = Tmax in Sprague-Dawley rat plasma at 20 mg/kg, po; format: ADME, organism-based; design: dose 20 mg/kg, route oral; procedure, shortened: as §1
[3] = Half life in Sprague-Dawley rat brain at 20 mg/kg, po; format: ADME, organism-based; design: dose 20 mg/kg, route oral; procedure, shortened: as §1
[4] = Cmax in Sprague-Dawley rat plasma at 20 mg/kg, po; format: ADME, organism-based; design: dose 20 mg/kg, route oral; procedure, shortened: as §1
[5] = Half life in Sprague-Dawley rat plasma at 20 mg/kg, po; format: ADME, organism-based; design: dose 20 mg/kg, route oral; procedure, shortened: as §1
[6] = Drug level in dog brain at 10 mg/kg, po after 4 hrs; format: ADME, organism-based, Canis lupus familiaris; design: dose 10 mg/kg, route oral; conditions: read-out: Drug uptake
Procedure, shortened: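 A single dog received an oral dose of 10 mg/kg in 10% DMSO/90% PEG300. Brain regions (cortex, brain stem, cerebellum, hypothalamus, hippocampus) and blood were frozen and stored at −70 °C. Samples were homogenized in pH 9.4 buffer, extracted with ethyl acetate with an extraction reference added, reconstituted in acetonitrile, and quantified by ESI LC/MS/MS against spiked control brain standards.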

Sequence of Vasopressin V1a receptor (P37288 whole entry): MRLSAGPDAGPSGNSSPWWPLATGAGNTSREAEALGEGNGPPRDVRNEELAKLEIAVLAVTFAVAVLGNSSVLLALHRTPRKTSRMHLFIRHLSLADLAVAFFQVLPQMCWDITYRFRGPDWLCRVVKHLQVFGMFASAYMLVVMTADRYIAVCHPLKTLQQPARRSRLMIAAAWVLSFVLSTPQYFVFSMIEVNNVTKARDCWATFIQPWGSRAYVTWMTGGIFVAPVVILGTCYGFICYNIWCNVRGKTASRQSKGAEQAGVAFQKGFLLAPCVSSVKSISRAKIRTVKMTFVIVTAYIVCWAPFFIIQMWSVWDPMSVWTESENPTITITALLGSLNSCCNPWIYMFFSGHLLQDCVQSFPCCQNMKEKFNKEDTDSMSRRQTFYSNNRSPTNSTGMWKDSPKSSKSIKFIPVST

SMILES | pIC50 (Vasopressin V1a receptor) | pKi (Vasopressin V1a receptor) | also measured
CC(C)C[C@@H](C(=O)NCc1ccc(Cl)cc1)N1C(=O)[C@@H](N2C(=O)OC[C@@H]2c2ccccc2)[C@H]1/C=C/c1ccccc1 | 6.58 | – | –
CC(C)C[C@@H](C(=O)NCc1ccccc1)N1C(=O)[C@@H](N2C(=O)OC[C@@H]2c2ccccc2)[C@H]1/C=C/c1ccccc1 | 6.89 | – | –
O=C(OCc1ccccc1)C(C(=O)c1ccccc1)N1C(=O)[C@@H](N2C(=O)OC[C@@H]2c2ccccc2)[C@H]1/C=C/c1ccccc1 (stereo not given in full) | 7.00 | – | –
C[C@@H](NC(=O)[C@@H](CC(=O)N1CCC(N2CCCCC2)CC1)N1C(=O)[C@@H](N2C(=O)OC[C@@H]2c2ccccc2)[C@H]1/C=C/c1ccccc1)c1ccccc1 | – | – | Cmax [1]: 0.02 µg/mL; Tmax [2]: 4 h; half-life [3]: 6 h; Cmax [4]: 0.1 µg/mL; half-life [5]: 2.5 h
CC1(C(C(=O)OCc2ccccc2)N2C(=O)C(C)(C)[C@H]2/C=C/c2ccccc2)OCCO1 (stereo not given in full) | < 4.70 | – | –
O=C(NCc1cccc(C(F)(F)F)c1)[C@@H](CCC(=O)N1CCC(N2CCCCC2)CC1)N1C(=O)[C@@H](N2C(=O)OC[C@@H]2c2ccccc2)[C@H]1/C=C/c1ccccc1 | – | 7.52 | –
O=C(NCc1cccc(C(F)(F)F)c1)[C@H](CC(=O)N1CCN(CCN2CCCC2)CC1)N1C(=O)[C@@H](N2C(=O)OC[C@@H]2c2ccccc2)[C@H]1/C=C/c1ccccc1 | – | > 7.22 | –
CN(Cc1cccc(C(F)(F)F)c1)C(=O)[C@@H](CC(=O)N1CCC(N2CCCCC2)CC1)N1C(=O)[C@@H](N2C(=O)OC[C@@H]2c2ccccc2)[C@H]1/C=C/c1ccccc1 | – | – | Cmax [1]: 0.048 µg/mL; Tmax [2]: 4 h; half-life [3]: 6 h; Cmax [4]: 0.16 µg/mL; half-life [5]: 4 h
CN(C)CCNC(=O)[C@H](CC(=O)NCc1cccc(C(F)(F)F)c1)N1C(=O)[C@@H](N2C(=O)OC[C@@H]2c2ccccc2)[C@H]1/C=C/c1ccccc1 | – | < 6.22 | –
O=C(NCc1cccc(C(F)(F)F)c1)[C@@H](CC(=O)N1CCN(N2CCCC2)CC1)N1C(=O)[C@@H](N2C(=O)OC[C@@H]2c2ccccc2)[C@H]1/C=C/c1ccccc1 | – | 7.56 | –
O=C(NCc1cccc(C(F)(F)F)c1)[C@H](CCC(=O)N1CCC(CN2CCCCC2)CC1)N1C(=O)[C@@H](N2C(=O)OC[C@@H]2c2ccccc2)[C@H]1/C=C/c1ccccc1 | – | 8.71 | –
CC(C)(C)C(=O)C(C(=O)OCc1ccccc1)N1C(=O)[C@@H](N2C(=O)OC[C@@H]2c2ccccc2)[C@H]1CCc1ccccc1 (stereo not given in full) | < 6.30 | – | –
C[C@H](NC(=O)[C@H](CC(=O)N1CCC(CCN2CCCCC2)CC1)N1C(=O)[C@@H](N2C(=O)OC[C@@H]2c2ccccc2)[C@H]1/C=C/c1ccccc1)c1ccccc1 | – | 8.06 | –
C[C@@H](NC(=O)[C@H](CC(=O)N1CCC(CCN2CCCCC2)CC1)N1C(=O)[C@@H](N2C(=O)OC[C@@H]2c2ccccc2)[C@H]1/C=C/c1ccccc1)c1ccccc1 | – | 6.75 | –
O=C(NCc1cccc(C(F)(F)F)c1)[C@H](CC(=O)N1CCN(C2CCCC2)CC1)N1C(=O)[C@@H](N2C(=O)OC[C@@H]2c2ccccc2)[C@H]1/C=C/c1ccccc1 | – | > 7.22 | –
O=C(NCc1cccc(C(F)(F)F)c1)[C@H](CCC(=O)N1CCN(C2CCCCC2)CC1)N1C(=O)[C@@H](N2C(=O)OC[C@@H]2c2ccccc2)[C@H]1/C=C/c1ccccc1 | – | 9.57 | –
O=C(CN1C(=O)[C@@H](N2C(=O)OC[C@@H]2c2ccccc2)[C@H]1/C=C/c1ccccc1)OCc1ccccc1 | 6.40 | – | –
O=C(NCc1cccc(C(F)(F)F)c1)[C@H](CCC(=O)N1CCN(CCc2ccccc2)CC1)N1C(=O)[C@@H](N2C(=O)OC[C@@H]2c2ccccc2)[C@H]1/C=C/c1ccccc1 | – | 8.93 | –
CC(C)C[C@@H](C(=O)N1CCC(CCN2CCCCC2)CC1)N1C(=O)[C@@H](N2C(=O)OC[C@@H]2c2ccccc2)[C@H]1/C=C/c1ccccc1 | – | – | concentration at 4 h [6]: 0.1 µM
CN(C)CCCNC(=O)[C@H](CC(=O)NCc1cccc(C(F)(F)F)c1)N1C(=O)[C@@H](N2C(=O)OC[C@@H]2c2ccccc2)[C@H]1/C=C/c1ccccc1 | – | < 6.22 | –
O=C(NCc1cccc(C(F)(F)F)c1)[C@H](CC(=O)N1CCC(CCN2CCCCC2)CC1)N1C(=O)[C@@H](N2C(=O)OC[C@@H]2c2ccccc2)[C@H]1/C=C/c1ccccc1 | – | 7.64 | –

SMILES | pIC50 (Vasopressin V1a receptor) | pKi (Vasopressin V1a receptor) | also measured
O=C(CC[C@@H](C(=O)NCc1cccc(C(F)(F)F)c1)N1C(=O)[C@@H](N2C(=O)OC[C@@H]2c2ccccc2)[C@H]1/C=C/c1ccccc1)NCCN1CCCCC1 | – | 8.05 | –
CC1(C(C(=O)OCc2ccccc2)N2C(=O)[C@@H](N3C(=O)OC[C@@H]3c3ccccc3)[C@H]2/C=C/c2ccccc2)OCCO1 (stereo not given in full) | 7.35 | – | –
CC(C)(C)C(=O)[C@@H](C(=O)N1CCC(CCN2CCCCC2)CC1)N1C(=O)[C@@H](N2C(=O)OCC2c2ccccc2)C1/C=C/c1ccccc1 (single isomer, unassigned) | 7.07 | – | –
CC(C)(C)C(=O)C(C(=O)OCc1ccccc1)N1C(=O)[C@@H](N2C(=O)OC[C@@H]2c2ccccc2)[C@H]1C=O (stereo not given in full) | < 4.70 | – | –
O=C(NCc1cccc(C(F)(F)F)c1)[C@@H](CCC(=O)N1CCN(CC2CCCCC2)CC1)N1C(=O)[C@@H](N2C(=O)OC[C@@H]2c2ccccc2)[C@H]1/C=C/c1ccccc1 | – | < 7.92 | –
CC(C)C[C@@H](C(=O)NCc1ccccc1Cl)N1C(=O)[C@@H](N2C(=O)OC[C@@H]2c2ccccc2)[C@H]1/C=C/c1ccccc1 | 6.00 | – | –
CC1(C(C(=O)OCC[Si](C)(C)C)N2C(=O)[C@@H](N3C(=O)OC[C@@H]3c3ccccc3)[C@H]2/C=C/c2ccccc2)OCCO1 (stereo not given in full) | 6.39 | – | –
O=C(NCc1ccc(F)c(C(F)(F)F)c1)[C@H](CCC(=O)N1CCN(C2CCCCC2)CC1)N1C(=O)[C@@H](N2C(=O)OC[C@@H]2c2ccccc2)[C@H]1/C=C/c1ccccc1 | – | > 7.52 | –
CC(C)C[C@@H](C(=O)N1CCC(N2CCCCC2)CC1)N1C(=O)[C@@H](N2C(=O)OC[C@@H]2c2ccccc2)[C@H]1/C=C/c1ccccc1 | 7.27 | – | –
CC(=O)NC1C(=O)N(C(C(=O)OCc2ccccc2)C2(C)OCCO2)[C@@H]1/C=C/c1ccccc1 (stereo not given in full) | < 4.70 | – | –
CC1(C(C(=O)OCc2ccccc2)N2C(=O)C(NC(=O)Nc3ccccc3)[C@H]2/C=C/c2ccccc2)OCCO1 (stereo not given in full) | < 5.30 | – | –
O=C(NCc1cccc(C(F)(F)F)c1)[C@@H](CC(=O)N1CCC(N2CCCCC2)CC1)N1C(=O)[C@@H](N2C(=O)OC[C@@H]2c2ccccc2)[C@H]1/C=C/c1ccccc1 | – | – | Cmax [4]: 0.05 µg/mL
CCCN1CCN(C(=O)CC[C@@H](C(=O)NCc2cccc(C(F)(F)F)c2)N2C(=O)[C@@H](N3C(=O)OC[C@@H]3c3ccccc3)[C@H]2/C=C/c2ccccc2)CC1 | – | 8.92 | –
O=C(NCc1cccc(C(F)(F)F)c1)[C@H](CC(=O)N1CCN(C2CCCCC2)CC1)N1C(=O)[C@@H](N2C(=O)OC[C@@H]2c2ccccc2)[C@H]1/C=C/c1ccccc1 | – | 7.52 | –
C[C@@H](NC(=O)[C@H](CC(=O)N1CCC(N2CCCCC2)CC1)N1C(=O)[C@@H](N2C(=O)OC[C@@H]2c2ccccc2)[C@H]1/C=C/c1ccccc1)c1cccc(C(F)(F)F)c1 | – | < 8.22 | –
CC(C)(C)C(=O)C(C(=O)OCc1ccccc1)N1C(=O)[C@@H](N2C(=O)OC[C@@H]2c2ccccc2)[C@H]1/C=C/c1ccco1 (stereo not given in full) | 8.70 | – | –
O=C(C[C@@H](C(=O)N1CCN(CCc2ccccc2)CC1)N1C(=O)[C@@H](N2C(=O)OC[C@@H]2c2ccccc2)[C@H]1/C=C/c1ccccc1)NCc1cccc(C(F)(F)F)c1 | – | 5.21 | –
CC1(C(C(=O)OCc2ccccc2)N2C(=O)C(N)[C@H]2/C=C/c2ccccc2)OCCO1 (stereo not given in full) | < 4.70 | – | –
C[C@@H](NC(=O)[C@@H](CC(=O)N1CCC(N2CCCCC2)CC1)N1C(=O)[C@@H](N2C(=O)OC[C@@H]2c2ccccc2)[C@H]1/C=C/c1ccccc1)c1cccc(C(F)(F)F)c1 [SRX246] | – | 8.90 | –
CC1(C(C(=O)OCc2ccccc2)N2C(=O)[C@@H](N3C(=O)c4ccccc4C3=O)[C@H]2/C=C/c2ccccc2)OCCO1 (stereo not given in full) | 4.21 | – | –
CC1(C(C(=O)O)N2C(=O)[C@@H](N3C(=O)OC[C@@H]3c3ccccc3)[C@H]2/C=C/c2ccccc2)OCCO1 (stereo not given in full) | < 5.30 | – | –
